# Many of the other results were omitted from the sample, so hits are more common in it than they were.
# Fibroblast inh: blocks proliferation of human lung fibroblasts; 85,000 tested, 1.1% active; AID 719; viability, % at 10 µM; LL 47 human lung fibroblast viability, ATP luminescence; active compounds read low;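 active = viability at or below 50% in the single dose screen; inactive = viability above 50%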;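 also: compound exposure lasted 72 h before the ATP readout; 100% = median luminescence of untreated cell-only wells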
#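 Test system: LL 47 human lung fibroblasts / Quantity: 1,150 cells in each well / Medium: IMEM growth medium with 15% fetal bovine serum / Incubation: 72 h compound exposure at 37 °C after overnight plating / Detection: CellTiter-Glo luminescence measuring cellular ATP / Read-out: % viability versus median cells-only luminescence / Benchmarks: cell-only wells, no compound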
# PTEN del growth: growth suppressors of cells with PTEN tumor suppressor deletion. HCT116 PTEN-null viability, CellTiter-Glo, 60 h; active compounds read low. viability, % at 10 µM. 140,000 tested, 1.2% active;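 active = viability at or below a set limit, 4 SD under the median of all tested compounds, cut at about 3.7% in these data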;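 also: PTEN knockout HCT116 line with beta catenin targeted HCT116 as companion control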
# bCat KO growth: beta-catenin-lacking colon tumor cell growth suppression; 140,000 tested, 1.5% active; viability, % at 10 µM; AID 818; HCT116 beta-catenin knockout viability, CellTiter-Glo, 60 h; active compounds read low;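 active = viability at or under a set limit, the compound median less 4 SD, cut at about 6% in these data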;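 also: 0% = Hyamine 1622 control at 20 µM and 100% = untreated cell control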
# Candida biofilm: kills Candida albicans biofilms. C. albicans biofilm + clotrimazole, Alamar Blue. 85,000 tested, 0.14% active. inhibition, % at 6 µM;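 active = inhibition above 20%; inactive = inhibition below 20%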;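 also: preformed 24 hr biofilms exposed to compound for 48 hr; 0% = biofilm without compound and 100% = blank killed by clotrimazole plus chlorhexidine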
# H69AR growth 86K: blocks growth of human H69AR lung tumor cells; H69AR lung tumor viability, ATP luminescence, 72 h; active compounds read low; viability, % at 10 µM; 85,000 tested, 6% active; AID 598;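 active = viability at or below 40%; inactive = viability above 40%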;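 also: multidrug resistant small cell line overexpressing MRP-1 efflux transporter; 100% = mean luminescence of untreated control wells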
# HUVEC prolif 384: inhibitors of human endothelial cell proliferation; HUVEC proliferation, CellTiter-Glo luminescence, 72 h; active compounds read low; viability, % at 10 µM (by protocol); 86,000 tested, 1.1% active;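 active = viability at or below 30%; inactive = viability above 30%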;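 also: 100% = median luminescence of DMSO-only cell control wells on each plate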
# * marks the source's active call; other numbers are inactive results; · = no result given; ! = not confirmed by another sample.
SMILES,Fibroblast inh,PTEN del growth,bCat KO growth,Candida biofilm,H69AR growth 86K,HUVEC prolif 384
Cc1cc(C)c(S(=O)(=O)/N=C2/C=C(Sc3ncn[nH]3)C(=O)c3ccccc32)cc1C,·,5,3.1*,·,·,·
Cc1cc(S(=O)(=O)Nc2ccc(F)cc2)c(C)s1,90,111,90,-1,101,95
COc1ccc(-c2noc(-c3ccc(Br)o3)n2)cc1OC,88,107,103,-2,81,29*
Cc1ccc(-c2nn(CC(=O)NCc3cc(-c4nn(C)c(=O)c5ccccc45)ccc3C)c(=O)c3ccccc23)cc1,4.9*,89,83,1,2.1*,4.1*
CCc1nc(N2CCN(C(=O)c3ccco3)CC2)c2oc3ccccc3c2n1,94,31,42,1,22*,76
O=C(CCS(=O)(=O)Cc1ccccc1)Nc1nc2c(s1)CCCC2,63,39,41,-5,22*,60
COc1ccc(-c2n[nH]c(C)c2-c2ccc(Cl)cc2)c(O)c1,66,19,11,0,48,30
COc1ccc(S(=O)(=O)N2CCCN(CC(=O)Nc3ccc(OC)c(Cl)c3)CC2)cc1,103,93,97,-3,2.1*,98
Cc1ccc(NC(=O)c2sc(Cl)nc2C)c(C)c1,·,103,100,·,·,·
O=C(Nc1cccc(Cl)c1)Nc1cc(S(=O)(=O)N2CCCCC2)ccc1Cl,·,2.4*,3.9*,·,·,·
O=C(c1ccco1)N1CCN(c2ncnc3scc(-c4ccccc4)c23)CC1,113,75,87,3,40*,100
Nc1nc(SCc2ccc(Cl)cc2Cl)nc2nc3c(cc12)CCCC3,·,14,31,·,·,·
Cn1cc([N+](=O)[O-])c(C(=O)Nc2ccc(C(=O)N3CCCCC3)cc2)n1,·,3.5*,4.1*,·,·,·
Clc1cccc(-c2nnc(-c3ccccc3)o2)c1,·,7,2.4*,·,·,·
Cc1cc2oc(=O)cc(Cn3nnc(-c4ccc(Cl)cc4)n3)c2cc1C(C)C,·,55,67,·,·,·
COc1ccc(OCc2nnc3n2N=C(c2ccc(C)cc2)CS3)cc1,91,87,95,14,95,88
COCCn1c(=NC(=O)c2cc3ccccc3oc2=O)sc2cc(S(N)(=O)=O)ccc21,·,105,99,·,·,·
Cc1nn(Cc2c(Cl)cccc2Cl)c(C)c1NC(=O)c1sc2ccccc2c1Cl,·,87,91,·,·,·
CC1CCC(NC(=O)C2CCC(CNS(=O)(=O)c3cccc4nsnc34)CC2)CC1 (stereo not given),67,63,42,9,17*,44
Clc1ccc2c(N/N=C/c3ccccc3Br)ccnc2c1,·,7,16,·,·,·
COc1cccc(/C=C2\C(=O)C(=O)c3ccccc32)c1,77,100,92,-2,5.3*,72
COc1ccc(/C=N/Nc2ncnc3sc4c(c23)CCCC4)cc1OC,·,42,43,·,·,·
Cc1nc(C)c(C(=O)NNS(=O)(=O)c2ccc3ccccc3c2)s1,·,84,80,·,·,·
C/C=N/NC(=O)CCNC(=O)c1ccccc1,·,96,93,·,·,·
CC(=O)Nc1nc(N)n(-c2ccccc2)n1,101,101,86,8,118,90
SMILES,Fibroblast inh,PTEN del growth,bCat KO growth,Candida biofilm,H69AR growth 86K,HUVEC prolif 384
COc1ccccc1NC(=O)C1=C(C)Nc2nnnn2C1c1cccc(C)c1 (stereo not given),85,64,54,0,30*,74
OC(CN1CCN(c2cccc(C(F)(F)F)c2)CC1)c1c[nH]c2ccccc12 (stereo not given),58,69,73,6,2.6*,67
COc1ccc2[nH]c(C)c(C(=O)CN3CCN(C(=O)c4ccco4)CC3)c2c1,·,106,94,·,·,·
COc1ccc(C(=O)Nc2ccc([N+](=O)[O-])cn2)c(OC)c1,·,77,79,·,·,·
Nc1cc2c(cc1C(=O)c1ccccc1)OCCO2,95,100,92,8,72,88
O=C(CSc1nnc(-c2c[nH]c3ccccc23)o1)N(Cc1ccccc1)c1ccc(F)cc1,108,14,20,5,56,82
Clc1ccc(OCc2nn3c(-c4ccco4)nnc3s2)c(Cl)c1,94,91,93,-3,34*,102
CCn1c(SCC(=O)N2CCCC2)nc2ccccc2c1=O,89,111,106,9,52,88
CCCCCCSc1nsc(NC(=O)CC(C)C)n1,·,67,74,·,·,·
COc1ccc(Nc2nc(N3CCCCC3)nc(N3CCCCC3)n2)c(OC)c1,94,·,·,5,86,96
COc1ccccc1-n1c(SCC(=O)Nc2ccc(F)cc2)nc2c(c1=O)SCC2,96,101,90,5,20*,89
O=C(CSc1nnc(COc2ccc(F)cc2)o1)N1c2ccccc2CCc2ccccc21,84,46,51,3,1.9*,109
COc1cc(N2CN=c3s/c(=C\c4ccccn4)c(=O)n3C2)cc(OC)c1OC,87,102,98,0,93,86
CCOC(=O)COc1cccc2c(=O)n(CC(=O)NCCc3ccccc3)ccc12,·,106,85,·,·,·
COc1ccc(O)c(-c2cc(C(F)(F)C(F)F)nc(-c3ccccc3)n2)c1,94,75,93,5,34*,80
C=CCn1c(SCc2c(C)noc2C)nc2sc3c(c2c1=O)CCCC3,89,20,23,4,28*,55
CCOc1ccccc1CN1C(=O)c2ccccc2C1C(=O)NC(C)CC (stereo not given),95,96,92,8,89,95
CCN(c1ccccc1)c1cc(C)nc2nc(C)nn12,105,96,87,-1,72,97
Cn1c(-c2c(N)n(CCc3ccccc3)c3nc4ccccc4nc23)nc2ccccc21,87,47,49,-3,36*,72
O=C(CNCCC1=CCCCC1)Nc1ccc(N2CCCCCC2)cc1,23*,24,36,7,0.2*,2.0*
COc1ccccc1C1C=C(c2ccccc2)Nc2nnnn21 (stereo not given),61,86,91,8,11*,69
CCOc1ccc2nc(SCC(=O)N3CCCCCC3)c(C#N)cc2c1,·,88,95,6,38*,91
CCc1nc(NCCCn2ccnc2)c2oc3ccccc3c2n1,91,92,90,0,76,83
Cc1ccc2nc(NC(=O)CN(C)S(=O)(=O)c3ccc(Br)s3)sc2c1,97,21,22,-2,21*,57
Clc1cnc(N/N=C/c2ccco2)c(Cl)c1,·,98,92,·,·,·
COC(=O)c1ccc(C)c(NS(=O)(=O)c2ccc3c(c2)OCCO3)c1,60,18,21,7,30*,47
Cc1[nH]c(=O)c(C(=O)/C=C/c2ccccc2F)c2c1CCCC2,·,3.4*,3.9*,·,·,·
Cc1c(Cl)cccc1Nc1nc(N)nc(CSCCO)n1,102,97,96,1,4.3*,89
